Active and inactive are the calls of the source. The rule behind the calls is not given here.
Tests used:
[1] = Cmax in Swiss albino mouse at 50 mg/kg, ip measured after 8 hrs; format: ADME, organism-based; parameters: dose 50 mg/kg, route intraperitoneal; conditions: in vivo
[2] = tested on: Protein cereblon/Epidermal growth factor receptor (Homo sapiens), P00533+Q96SW2 [L858R]; experiment: Protac activity at CRBN/EGFR L858R mutant in human H3255 cells assessed as reduction in AKT phosphorylation at 100 nM treated 8 hrs post serum starvation by Western blot analysis; format: cell-based; conditions: TDE = time-dependent effect
Method in brief: (§1)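 After 8 h serum starvation, cells got 100 nM degrader and were collected at serial time points for Western blot of EGFR and downstream signaling.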

HCC827 [3] = experiment: Effect on AKT level in human HCC827 cells up to 10 uM treated 8 hrs post serum starvation measured after 16 hrs by Western blot analysis; format: ADME, cell-based; conditions: hcc827, 16 h
[4] = tested on: Protein cereblon/Epidermal growth factor receptor (Homo sapiens), P00533+Q96SW2 [UNDEFINED MUTATION]; experiment: Protac activity at CRBN/EGFR exon 19 deletion mutant in human HCC827 cells assessed as induction of EGFR degradation at 10 uM treated 8 hrs post serum starvation measured after 16 hrs by Western blot analysis relative to control; format: cell-based
Method in brief: (§2)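 Cultured to 80% confluence in RPMI/1640 with 20% FBS at 37 °C and 5% CO2, then switched to serum-free medium for 8 h. Degraders were added over a concentration range up to 10 μM for 16 h, with gefitinib at 1 μM as reference. Lysates in Laemmli buffer were immunoblotted for EGFR, p-EGFR and p-AKT. DC50 came from band quantification by nonlinear regression (variable slope).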

[5] = tested on: Protein cereblon/Epidermal growth factor receptor (Homo sapiens), P00533+Q96SW2 [L858R]; experiment: Protac activity at CRBN/EGFR L858R mutant in human H3255 cells assessed as induction of EGFR degradation at 100 nM treated 8 hrs post serum starvation by Western blot analysis; format: cell-based; conditions: TDE = time-dependent effect; method in brief: as §1
[6] = biological target: Epidermal growth factor receptor (Homo sapiens, UniProt P00533); experiment: Induction of wild-type EGFR degradation in human OVCAR8 cells at up to 10 uM treated 8 hrs post serum starvation measured after 16 hrs by Western blot analysis; format: cell-based
[7] = tested on: Protein cereblon/Epidermal growth factor receptor (Homo sapiens), P00533+Q96SW2 [L858R]; experiment: Protac activity at CRBN/EGFR L858R mutant in human H3255 cells assessed as reduction in EGFR autophosphorylation up to 10 uM treated 8 hrs post serum starvation measured after 16 hrs by Western blot analysis; format: cell-based; method in brief: as §2
[8] = tested on: Protein cereblon/Epidermal growth factor receptor (Homo sapiens), P00533+Q96SW2 [L858R]; experiment: Protac activity at CRBN/EGFR L858R mutant in human H3255 cells assessed as reduction in AKT phosphorylation up to 10 uM treated 8 hrs post serum starvation measured after 16 hrs by Western blot analysis; format: cell-based; method in brief: as §2
[9] = tested on: Protein cereblon/Epidermal growth factor receptor (Homo sapiens), P00533+Q96SW2 [UNDEFINED MUTATION]; experiment: Protac activity at CRBN/EGFR exon 19 deletion mutant in human HCC827 cells assessed as induction of EGFR degradation at 0.1 to 1 uM incubated for 8 hrs in absence of FBS by Western blot analysis; format: cell-based
HCC827 [10] = experiment: Down regulation of SLC30A7 expression in human HCC827 cells at 100 nM measured after 16 hrs by LC-MS analysis; format: functional, cell-based
Method in brief: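 HCC-827 cells serum-starved 8 h, then treated at 100 nM for 16 h. Collected for label-free quantitative LC–MS proteomics; LFQ intensity compared between treated and control groups; three independent experiments.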

[11] = tested on: Protein cereblon/Epidermal growth factor receptor (Homo sapiens), P00533+Q96SW2 [UNDEFINED MUTATION]; experiment: Protac activity at CRBN/EGFR exon 19 deletion mutant in human HCC827 cells assessed as reduction in EGFR autophosphorylation up to 10 uM treated 8 hrs post serum starvation measured after 16 hrs by Western blot analysis; format: cell-based; method in brief: as §2

Sequence of Protein cereblon/Epidermal growth factor receptor (Homo sapiens), P00533+Q96SW2 [UNDEFINED MUTATION] (P00533 whole entry, looked up, stated change not applied): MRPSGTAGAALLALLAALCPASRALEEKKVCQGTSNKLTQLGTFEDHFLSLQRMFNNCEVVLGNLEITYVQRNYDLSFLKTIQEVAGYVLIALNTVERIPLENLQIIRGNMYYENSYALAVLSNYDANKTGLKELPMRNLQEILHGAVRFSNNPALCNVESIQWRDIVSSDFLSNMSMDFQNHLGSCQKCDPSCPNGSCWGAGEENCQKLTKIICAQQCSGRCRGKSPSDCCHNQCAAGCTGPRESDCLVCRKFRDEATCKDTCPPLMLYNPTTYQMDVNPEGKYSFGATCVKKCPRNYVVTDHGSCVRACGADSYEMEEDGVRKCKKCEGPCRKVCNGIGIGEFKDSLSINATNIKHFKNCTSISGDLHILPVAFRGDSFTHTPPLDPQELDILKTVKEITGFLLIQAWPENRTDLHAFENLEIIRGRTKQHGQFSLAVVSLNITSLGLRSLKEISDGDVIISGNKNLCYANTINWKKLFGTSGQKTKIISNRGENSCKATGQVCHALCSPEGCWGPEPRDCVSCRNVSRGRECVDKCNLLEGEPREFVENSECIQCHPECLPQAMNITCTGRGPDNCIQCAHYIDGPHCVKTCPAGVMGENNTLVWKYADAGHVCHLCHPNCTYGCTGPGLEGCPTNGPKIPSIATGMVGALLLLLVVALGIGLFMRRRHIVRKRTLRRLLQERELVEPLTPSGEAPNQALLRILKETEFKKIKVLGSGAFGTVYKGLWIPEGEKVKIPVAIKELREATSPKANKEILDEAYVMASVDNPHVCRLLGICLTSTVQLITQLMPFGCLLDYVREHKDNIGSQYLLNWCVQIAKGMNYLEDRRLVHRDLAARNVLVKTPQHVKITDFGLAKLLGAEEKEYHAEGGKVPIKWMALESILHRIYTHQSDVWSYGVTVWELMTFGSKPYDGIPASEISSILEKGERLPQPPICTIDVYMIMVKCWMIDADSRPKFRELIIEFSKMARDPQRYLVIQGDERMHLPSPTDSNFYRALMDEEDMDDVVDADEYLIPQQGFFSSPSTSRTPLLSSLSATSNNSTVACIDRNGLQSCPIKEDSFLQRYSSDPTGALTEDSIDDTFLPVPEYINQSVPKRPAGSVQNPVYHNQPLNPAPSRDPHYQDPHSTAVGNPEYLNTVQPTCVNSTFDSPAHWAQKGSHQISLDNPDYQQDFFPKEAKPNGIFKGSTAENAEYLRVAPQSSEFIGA
Sequence of Protein cereblon/Epidermal growth factor receptor (Homo sapiens), P00533+Q96SW2 [UNDEFINED MUTATION] (Q96SW2 whole entry, looked up, stated change not applied): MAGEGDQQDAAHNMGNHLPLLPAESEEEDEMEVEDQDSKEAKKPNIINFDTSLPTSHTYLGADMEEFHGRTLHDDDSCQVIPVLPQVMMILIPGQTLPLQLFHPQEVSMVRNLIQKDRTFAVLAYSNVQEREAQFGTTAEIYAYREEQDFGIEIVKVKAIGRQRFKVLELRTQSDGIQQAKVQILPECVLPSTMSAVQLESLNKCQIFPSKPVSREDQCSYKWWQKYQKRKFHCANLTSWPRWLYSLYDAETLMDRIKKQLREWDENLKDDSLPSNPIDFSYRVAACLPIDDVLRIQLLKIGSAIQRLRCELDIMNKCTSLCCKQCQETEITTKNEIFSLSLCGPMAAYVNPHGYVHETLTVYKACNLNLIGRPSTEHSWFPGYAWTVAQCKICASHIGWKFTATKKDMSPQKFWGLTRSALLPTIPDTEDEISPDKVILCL
Sequence of Epidermal growth factor receptor (P00533 whole entry): as the sequence (P00533 whole entry, looked up, stated change not applied) above

Structure (SMILES): COc1cc2ncnc(Nc3ccc(F)c(Cl)c3)c2cc1OCCCN1CCN(CCC(=O)NCCCCCCCCOc2cccc3c2C(=O)N(C2CCC(=O)NC2=O)C3=O)CC1 (stereo unspecified)
- Cmax [1]: 500 nM
- Activity [2]: Tde
- Activity (HCC827 [3]): Non-Toxic
- Activity [4]: inactive
- Activity [5]: Tde
- Activity [6]: Not Active
- Activity [7]: Active
- Activity [8]: Active
- Activity [9]: Active
- Activity (HCC827 [10]): Active
- Activity [11]: Active

Source: ChEMBL document CHEMBL4376874, “Discovery of Potent and Selective Epidermal Growth Factor Receptor (EGFR) Bifunctional Small-Molecule Degraders” (J Med Chem, 2020)
